{"source": "ChEMBL document CHEMBL2424551", "about": "“Synthesis, in vitro evaluation and molecular modelling of naphthalimide analogue as anticancer agents” (2013)", "type_in_all_cases": "functional", "key": {"[1]": {"test": "Growth inhibition of human EKVX cells at 10 uM after 48 hrs by SRB assay", "conditions": "read-out: GI", "procedure,_shortened": "(§1)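 Cells grown in RPMI 1640 with 5% FBS and 2 mM L-glutamine, plated at 5000–40,000 cells/well by doubling time and preincubated 24 h (37 °C, 5% CO2); a time-zero plate is TCA-fixed. Single dose added, then 48 h incubation. Fixed with cold TCA, stained with 0.4% SRB, dye solubilized in 10 mM Tris base, absorbance at 515 nm; percent growth vs time-zero and untreated control.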"}, "PC-3": {"system": "PC-3", "test": "Growth inhibition of human PC3 cells at 10 uM after 48 hrs by SRB assay", "conditions": "PC-3, 48 h, read-out: GI", "procedure,_shortened": "as §1"}, "[2]": {"test": "Cytotoxicity against human CNS cancer cells after 48 hrs by SRB assay", "conditions": "Cancer cell lines", "procedure,_shortened": "(§2)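 Five-concentration screen (10-fold or ½-log serial dilutions) on the 60-line panel. Cells grown in RPMI 1640 with 5% FBS and 2 mM L-glutamine, plated at 5000–40,000/well by doubling time, preincubated 24 h at 37 °C, 5% CO2, then exposed 48 h. Time-zero plates TCA-fixed. SRB stain, Tris-solubilized, A515. GI50, TGI and LC50 derived from Tz, C and Ti.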"}, "NCI-H460": {"system": "NCI-H460", "test": "Growth inhibition of human NCI-H460 cells at 10 uM after 48 hrs by SRB assay", "conditions": "NCI-H460, 48 h, read-out: GI", "procedure,_shortened": "as §1"}, "OVCAR-4": {"system": "OVCAR-4", "test": "Growth inhibition of human OVCAR4 cells at 10 uM after 48 hrs by SRB assay", "conditions": "OVCAR-4, 48 h, read-out: GI", "procedure,_shortened": "as §1"}, "HCT-116": {"system": "HCT-116", "test": "Growth inhibition of human HCT116 cells at 10 uM after 48 hrs by SRB assay", "conditions": "HCT-116, 48 h, read-out: GI", "procedure,_shortened": "as §1"}, "RXF 393": {"system": "RXF 393", "test": "Growth inhibition of human RXF393 cells at 10 uM after 48 hrs by SRB assay", "conditions": "RXF 393, 48 h, read-out: GI", "procedure,_shortened": "as §1"}, "HL-60(TB)": {"system": "HL-60(TB)", "test": "Growth inhibition of human HL-60(TB) cells at 10 uM after 48 hrs by SRB assay", "conditions": "HL-60, 48 h, read-out: GI", "procedure,_shortened": "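Single-concentration pass across the 60-line panel in RPMI 1640 with 5% FBS. Cells preincubated 24 h, then exposed 48 h at 37 °C, 5% CO2. Read by SRB staining with absorbance at 515 nm. Percent growth is taken relative to time-zero and untreated controls and reported as percent growth inhibition (GI %).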"}, "[3]": {"test": "Cytotoxicity against human leukemia cells after 48 hrs by SRB assay", "conditions": "Leukemia cell", "procedure,_shortened": "as §2"}, "UO-31": {"system": "UO-31", "test": "Growth inhibition of human UO31 cells at 10 uM after 48 hrs by SRB assay", "conditions": "UO-31, 48 h, read-out: GI", "procedure,_shortened": "(§3)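 NCI 60-cell-line screen with a single 10 µM dose. Cells are grown in RPMI 1640 with 5% FBS and 2 mM L-glutamine, plated at 5000–40,000 cells/well according to doubling time, and preincubated 24 h at 37 °C, 5% CO2; time-zero plates are TCA-fixed at that point. Drug exposure is 48 h. Adherent cells are fixed with cold TCA, stained with 0.4% SRB in 1% acetic acid and read at 515 nm. Percent growth is calculated relative to time-zero and untreated controls and reported as GI%.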"}, "[4]": {"test": "Cytotoxicity against human ovarian cancer cells after 48 hrs by SRB assay", "conditions": "Cancer cell lines", "procedure,_shortened": "as §2"}, "SNB-19": {"system": "SNB-19", "test": "Growth inhibition of human SNB19 cells at 10 uM after 48 hrs by SRB assay", "conditions": "SNB-19, 48 h, read-out: GI", "procedure,_shortened": "as §3"}, "A498": {"system": "A498", "test": "Growth inhibition of human A498 cells at 10 uM after 48 hrs by SRB assay", "procedure,_shortened": "as §1"}, "MCF7": {"system": "MCF7", "test": "Growth inhibition of human MCF7 cells at 10 uM after 48 hrs by SRB assay", "conditions": "MCF7, 48 h, read-out: GI", "procedure,_shortened": "as §1"}, "RPMI-8226": {"system": "RPMI-8226", "test": "Growth inhibition of human RPMI8226 cells at 10 uM after 48 hrs by SRB assay", "conditions": "RPMI-8226, 48 h, read-out: GI", "procedure,_shortened": "as §1"}, "[5]": {"test": "Cytotoxicity against human prostate cancer cells after 48 hrs by SRB assay", "conditions": "Cancer cell lines", "procedure,_shortened": "as §2"}, "[6]": {"test": "Cytotoxicity against human colon cancer cells after 48 hrs by SRB assay", "conditions": "Cancer cell lines", "procedure,_shortened": "as §2"}, "[7]": {"test": "Cytotoxicity against human breast cancer cells after 48 hrs by SRB assay", "conditions": "Cancer cell lines", "procedure,_shortened": "as §2"}, "UACC-62": {"system": "UACC-62", "test": "Growth inhibition of human UACC62 cells at 10 uM after 48 hrs by SRB assay", "conditions": "UACC-62, 48 h, read-out: GI", "procedure,_shortened": "as §3"}, "BT-549": {"system": "BT-549", "test": "Growth inhibition of human BT549 cells at 10 uM after 48 hrs by SRB assay", "conditions": "BT-549, 48 h, read-out: GI", "procedure,_shortened": "as §1"}, "[8]": {"test": "Growth inhibition of human NCI-ADR-RES cells at 10 uM after 48 hrs by SRB assay", "conditions": "read-out: GI", "procedure,_shortened": "as §1"}, "SF-268": {"system": "SF-268", "test": "Growth inhibition of human SF268 cells at 10 uM after 48 hrs by SRB assay", "conditions": "SF-268, 48 h, read-out: GI", "procedure,_shortened": "as §1"}, "[9]": {"test": "Cytotoxicity against human melanoma cells after 48 hrs by SRB assay", "conditions": "Melanoma cell", "procedure,_shortened": "as §2"}, "[10]": {"test": "Cytotoxicity against human non-small cell lung cancer cells after 48 hrs by SRB assay", "conditions": "Cancer cell lines", "procedure,_shortened": "as §2"}, "HCT-15": {"system": "HCT-15", "test": "Growth inhibition of human HCT15 cells at 10 uM after 48 hrs by SRB assay", "conditions": "HCT-15, 48 h, read-out: GI", "procedure,_shortened": "as §1"}, "NCI-H322M": {"system": "NCI-H322M", "test": "Growth inhibition of human NCI-H322M cells at 10 uM after 48 hrs by SRB assay", "conditions": "read-out: GI", "procedure,_shortened": "as §1"}, "[11]": {"test": "Cytotoxicity against human renal cancer cells after 48 hrs by SRB assay", "conditions": "Cancer cell lines", "procedure,_shortened": "as §2"}, "DU-145": {"system": "DU-145", "test": "Growth inhibition of human DU145 cells at 10 uM after 48 hrs by SRB assay", "conditions": "DU-145, 48 h, read-out: GI", "procedure,_shortened": "as §1"}, "T47D": {"system": "T47D", "test": "Growth inhibition of human T47D cells at 10 uM after 48 hrs by SRB assay", "conditions": "read-out: GI", "procedure,_shortened": "as §3"}, "TK-10": {"system": "TK-10", "test": "Growth inhibition of human TK10 cells at 10 uM after 48 hrs by SRB assay", "conditions": "TK-10, 48 h, read-out: GI", "procedure,_shortened": "as §3"}, "MDA-MB-435": {"system": "MDA-MB-435", "test": "Growth inhibition of human MDA-MB-435 cells at 10 uM after 48 hrs by SRB assay", "conditions": "MDA-MB-435, 48 h, read-out: GI", "procedure,_shortened": "as §1"}, "[12]": {"conditions": "read-out: LC50 (the source's name)"}}, "note": "The source made the active and inactive calls. No cut-off for these calls is given here.", "data": [{"smiles": "O=c1[nH]cc(F)c(=O)[nH]1", "note": "[FLUOROURACIL]", "values": [{"measurement": "inhibition of growth at 10 µM", "setting": "[1]", "value": 58.4, "unit": "%"}, {"measurement": "inhibition of growth at 10 µM", "setting": "PC-3", "value": 58.2, "unit": "%"}, {"measurement": "GI50", "setting": "[2]", "value": 72.1, "unit": "µM"}, {"measurement": "TGI", "setting": "[2]", "value": "> 100", "unit": "µM"}, {"measurement": "CC50", "setting": "[2]; [12]", "value": "> 100", "unit": "µM"}, {"measurement": "inhibition of growth at 10 µM", "setting": "NCI-H460", "value": 13, "unit": "%"}, {"measurement": "inhibition of growth at 10 µM", "setting": "OVCAR-4", "value": 59.4, "unit": "%"}, {"measurement": "inhibition of growth at 10 µM", "setting": "HCT-116", "value": 17.8, "unit": "%"}, {"measurement": "inhibition of growth at 10 µM", "setting": "RXF 393", "value": 34.3, "unit": "%"}, {"measurement": "inhibition of growth at 10 µM", "setting": "HL-60(TB)", "value": 47.9, "unit": "%"}, {"measurement": "GI50", "setting": "[3]", "value": 1.51, "unit": "µM"}, {"measurement": "TGI", "setting": "[3]", "value": "> 100", "unit": "µM"}, {"measurement": "inhibition of growth at 10 µM", "setting": "UO-31", "value": 41.3, "unit": "%"}, {"measurement": "GI50", "setting": "[4]", "value": 61.4, "unit": "µM"}, {"measurement": "TGI", "setting": "[4]", "value": "> 100", "unit": "µM"}, {"measurement": "CC50", "setting": "[4]; [12]", "value": "> 100", "unit": "µM"}, {"measurement": "inhibition of growth at 10 µM", "setting": "SNB-19", "value": 65.9, "unit": "%"}, {"measurement": "growth inhibition (GI)", "setting": "A498", "value": "Active"}, {"measurement": "inhibition of growth at 10 µM", "setting": "MCF7", "value": 11.5, "unit": "%"}, {"measurement": "inhibition of growth at 10 µM", "setting": "RPMI-8226", "value": 41.4, "unit": "%"}, {"measurement": "GI50", "setting": "[5]", "value": 22.7, "unit": "µM"}, {"measurement": "TGI", "setting": "[5]", "value": "> 100", "unit": "µM"}, {"measurement": "GI50", "setting": "[6]", "value": 8.4, "unit": "µM"}, {"measurement": "TGI", "setting": "[6]", "value": "> 100", "unit": "µM"}, {"measurement": "CC50", "setting": "[6]; [12]", "value": "> 100", "unit": "µM"}, {"measurement": "GI50", "setting": "[7]", "value": 76.4, "unit": "µM"}, {"measurement": "TGI", "setting": "[7]", "value": "> 100", "unit": "µM"}, {"measurement": "inhibition of growth at 10 µM", "setting": "UACC-62", "value": 39.7, "unit": "%"}, {"measurement": "inhibition of growth at 10 µM", "setting": "BT-549", "value": 37.8, "unit": "%"}, {"measurement": "inhibition of growth at 10 µM", "setting": "[8]", "value": 47.6, "unit": "%"}, {"measurement": "inhibition of growth at 10 µM", "setting": "SF-268", "value": 59, "unit": "%"}, {"measurement": "GI50", "setting": "[9]", "value": 70.6, "unit": "µM"}, {"measurement": "TGI", "setting": "[9]", "value": "> 100", "unit": "µM"}, {"measurement": "GI50", "setting": "[10]", "value": "> 100", "unit": "µM"}, {"measurement": "TGI", "setting": "[10]", "value": "> 100", "unit": "µM"}, {"measurement": "inhibition of growth at 10 µM", "setting": "HCT-15", "value": 26.5, "unit": "%"}, {"measurement": "inhibition of growth at 10 µM", "setting": "NCI-H322M", "value": 59.5, "unit": "%"}, {"measurement": "GI50", "setting": "[11]", "value": 45.6, "unit": "µM"}, {"measurement": "TGI", "setting": "[11]", "value": "> 100", "unit": "µM"}, {"measurement": "CC50", "setting": "[11]; [12]", "value": "> 100", "unit": "µM"}, {"measurement": "inhibition of growth at 10 µM", "setting": "DU-145", "value": 35.5, "unit": "%"}, {"measurement": "inhibition of growth at 10 µM", "setting": "T47D", "value": 56.7, "unit": "%"}, {"measurement": "inhibition of growth at 10 µM", "setting": "TK-10", "value": 66.9, "unit": "%"}, {"measurement": "inhibition of growth at 10 µM", "setting": "MDA-MB-435", "value": 36.6, "unit": "%"}]}]}
